Experimental data reported in ChEMBL document CHEMBL1142136, “Contribution of target gene mutations and efflux to decreased susceptibility of Salmonella enterica serovar typhimurium to fluoroquinolones and other antimicrobials” (2007).

Legend:
Type in all cases: functional, Salmonella enterica subsp. enterica serovar Typhimurium
[1] = tested on: Salmonella typhimurium; experiment: Antimicrobial activity against Salmonella enterica serovar Typhimurium S21-2 gyrA+ with ParC S80I mutation
Method in brief: (§1)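 MICs measured by broth microdilution on the Sensititre automated system and interpreted by CLSI broth microdilution standards. Ciprofloxacin was also tested by agar dilution, widening the range to 0.0075–128 μg/ml. Quality control strains were E. coli ATCC 25922 and 35218, E. faecalis ATCC 29212, S. aureus ATCC 29213 and P. aeruginosa ATCC 27853.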

[2] = tested on: Salmonella typhimurium; experiment: Antimicrobial activity against Salmonella enterica serovar Typhimurium CHS38 acrAB::Kan with GyrA D87G mutation; method in brief: as §1
[3] = tested on: Salmonella typhimurium; experiment: Antimicrobial activity against Salmonella enterica serovar Typhimurium GyrA S21-1 acrAB::Kan with GyrA S83F mutation; method in brief: as §1
[4] = tested on: Salmonella typhimurium; experiment: Antimicrobial activity against Salmonella enterica serovar Typhimurium CS3 with GyrA S83F, D87N, ParC S80I mutation; method in brief: as §1
[5] = tested on: Salmonella typhimurium; experiment: Antimicrobial activity against Salmonella enterica serovar Typhimurium S21-2 acrAB::Kan with GyrA S83F, ParC S80I mutation; method in brief: as §1
[6] = tested on: Salmonella typhimurium; experiment: Antimicrobial activity against Salmonella enterica serovar Typhimurium CS1 acrAB::Kan with GyrA S83F, D87N, ParC S80I mutation; method in brief: as §1
[7] = tested on: Salmonella typhimurium; experiment: Antimicrobial activity against Salmonella enterica serovar Typhimurium CS3 acrAB::Kan with GyrA S83F, D87N, ParC S80I mutation; method in brief: as §1
[8] = tested on: Salmonella typhimurium; experiment: Antimicrobial activity against Salmonella enterica serovar Typhimurium CHS14 gyrA+ with GyrA D87G mutation; method in brief: as §1
[9] = tested on: Salmonella typhimurium; experiment: Antimicrobial activity against Salmonella enterica serovar Typhimurium CHS38 tolC::Kan with GyrA D87G mutation; method in brief: as §1
[10] = tested on: Salmonella typhimurium; experiment: Antimicrobial activity against Salmonella enterica serovar Typhimurium CS9 gyrA+ with GyrA S83F, D87N, ParC S80I mutation; method in brief: as §1
[11] = tested on: Salmonella typhimurium; experiment: Antimicrobial activity against Salmonella enterica serovar Typhimurium S21-2 with GyrA S83F, ParC S80I mutation; method in brief: as §1
[12] = tested on: Salmonella typhimurium; experiment: Antimicrobial activity against Salmonella enterica serovar Typhimurium S21-4 acrAB::Kan with GyrA S83F, ParC S80I mutation; method in brief: as §1
[13] = tested on: Salmonella typhimurium; experiment: Antimicrobial activity against Salmonella enterica serovar Typhimurium S21-1 gyrA+; method in brief: as §1
[14] = tested on: Salmonella typhimurium; experiment: Antimicrobial activity against Salmonella enterica serovar Typhimurium S21-1 tolC::Kan with GyrA S83F mutation; method in brief: as §1
[15] = tested on: Salmonella typhimurium; experiment: Antimicrobial activity against Salmonella enterica serovar Typhimurium CS1 tolC::Kan with GyrA S83F, D87N, ParC S80I mutation; method in brief: as §1
[16] = tested on: Salmonella typhimurium; experiment: Antimicrobial activity against Salmonella enterica serovar Typhimurium CHS38 gyrA+ with GyrA D87G mutation; method in brief: as §1
[17] = tested on: Salmonella typhimurium; experiment: Antimicrobial activity against Salmonella enterica serovar Typhimurium CS9 tolC::Kan with GyrA S83F, D87N, ParC S80I mutation; method in brief: as §1
[18] = tested on: Salmonella typhimurium; experiment: Antimicrobial activity against Salmonella enterica serovar Typhimurium CHS18 gyrA+ with GyrA S38F mutation; method in brief: as §1
[19] = tested on: Salmonella typhimurium; experiment: Antimicrobial activity against Salmonella enterica serovar Typhimurium S21-3 tolC::Kan with GyrA S83F, ParC S80I mutation; method in brief: as §1
[20] = tested on: Salmonella typhimurium; experiment: Antimicrobial activity against Salmonella enterica serovar Typhimurium CHS14 with GyrA D87G mutation; method in brief: as §1
[21] = tested on: Salmonella typhimurium; experiment: Antimicrobial activity against Salmonella enterica serovar Typhimurium CHS38 with GyrA D87G mutation; method in brief: as §1
[22] = tested on: Salmonella typhimurium; experiment: Antimicrobial activity against Salmonella enterica serovar Typhimurium S21-4 with GyrA S83F, ParC S80I mutation; method in brief: as §1
[23] = tested on: Salmonella typhimurium; experiment: Antimicrobial activity against Salmonella enterica serovar Typhimurium S21-3 acrAB::Kan with GyrA S83F, ParC S80I mutation; method in brief: as §1
[24] = tested on: Salmonella typhimurium; experiment: Antimicrobial activity against Salmonella enterica serovar Typhimurium CS1 with GyrA S83F, D87N, ParC S80I mutation; method in brief: as §1
[25] = tested on: Salmonella typhimurium; experiment: Antimicrobial activity against Salmonella enterica serovar Typhimurium CHS14 tolC::Kan with GyrA D87G mutant; method in brief: as §1
[26] = tested on: Salmonella typhimurium; experiment: Antimicrobial activity against Salmonella enterica serovar Typhimurium CS3 gyrA+ with GyrA S83F, D87N, ParC S80I mutation; method in brief: as §1
[27] = tested on: Salmonella typhimurium; experiment: Antimicrobial activity against Salmonella enterica serovar Typhimurium S21-2 tolC::Kan with GyrA S83F, ParC S80I mutation; method in brief: as §1
[28] = tested on: Salmonella typhimurium; experiment: Antimicrobial activity against Salmonella enterica serovar Typhimurium S21-4 gyrA+ with ParC S80I mutation; method in brief: as §1
[29] = tested on: Salmonella typhimurium; experiment: Antimicrobial activity against Salmonella enterica serovar Typhimurium S21-4 tolC::Kan with GyrA S83F, ParC S80I mutation; method in brief: as §1
[30] = tested on: Salmonella typhimurium; experiment: Antimicrobial activity against Salmonella enterica serovar Typhimurium CS9 acrAB::Kan with GyrA S83F, D87N, ParC S80I mutation; method in brief: as §1
[31] = tested on: Salmonella typhimurium; experiment: Antimicrobial activity against Salmonella enterica serovar Typhimurium S21; method in brief: as §1
[32] = tested on: Salmonella typhimurium; experiment: Antimicrobial activity against Salmonella enterica serovar Typhimurium CS9 with GyrA S83F, D87N, ParC S80I mutation; method in brief: as §1
[33] = tested on: Salmonella typhimurium; experiment: Antimicrobial activity against Salmonella enterica serovar Typhimurium CS1 gyrA+ with GyrA S83F, D87N, ParC S80I mutation; method in brief: as §1
[34] = tested on: Salmonella typhimurium; experiment: Antimicrobial activity against Salmonella enterica serovar Typhimurium CHS18 with GyrA S38F mutation; method in brief: as §1
[35] = tested on: Salmonella typhimurium; experiment: Antimicrobial activity against Salmonella enterica serovar Typhimurium S21 acrAB::Kan
Method in brief: (§2)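 MICs by automated broth microdilution panels, interpreted to CLSI broth microdilution standards. Ciprofloxacin additionally tested by agar dilution across 0.0075 to 128 μg/ml. Quality control strains: E. coli ATCC 25922 and 35218, Enterococcus faecalis ATCC 29212, S. aureus ATCC 29213, P. aeruginosa ATCC 27853. Test strains are kanamycin-marked deletion mutants of ground-beef isolate S21.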

[36] = tested on: Salmonella typhimurium; experiment: Antimicrobial activity against Salmonella enterica serovar Typhimurium CHS14 acrAB::Kan with GyrA D87G mutation; method in brief: as §1
[37] = tested on: Salmonella typhimurium; experiment: Antimicrobial activity against Salmonella enterica serovar Typhimurium CS3 tolC::Kan with GyrA S83F, D87N, parC S80I mutation; method in brief: as §1
[38] = tested on: Salmonella typhimurium; experiment: Antimicrobial activity against Salmonella enterica serovar Typhimurium CHS18 tolC::Kan with GyrA S38F mutation; method in brief: as §1
[39] = tested on: Salmonella typhimurium; experiment: Antimicrobial activity against Salmonella enterica serovar Typhimurium S21-3 gyrA+ with ParC S80I mutation; method in brief: as §1
[40] = tested on: Salmonella typhimurium; experiment: Antimicrobial activity against Salmonella enterica serovar Typhimurium S21-1 GyrA S83F mutant; method in brief: as §1
[41] = tested on: Salmonella typhimurium; experiment: Antimicrobial activity against Salmonella enterica serovar Typhimurium S21 tolC::Kan; method in brief: as §2
[42] = tested on: Salmonella typhimurium; experiment: Antimicrobial activity against Salmonella enterica serovar Typhimurium S21-3 with GyrA S83F, ParC S80I mutation; method in brief: as §1
[43] = tested on: Salmonella typhimurium; experiment: Antimicrobial activity against Salmonella enterica serovar Typhimurium CHS18 acrAB::Kan with GyrA S38F mutation; method in brief: as §1
[44] = tested on: Salmonella typhimurium; experiment: Antimicrobial activity against Salmonella enterica serovar Typhimurium S21 gyrA+; method in brief: as §1

Measured: MIC

O=C(O)c1cn(C2CC2)c2cc(N3CCNCC3)c(F)cc2c1=O [CIPROFLOXACIN]
0.25 µg/mL: [1] | [12] | [19] | [23] | [29] | [40]
0.12 µg/mL: [5] | [20] | [27] | [34]
16 µg/mL: [4] | [24] | [32]
0.03 µg/mL: [2] | [10] | [26] | [33] | [38] | [43]
4 µg/mL: [6] | [7] | [11] | [28] | [30]
2 µg/mL: [15] | [17] | [37] | [39]
256 µg/mL: [22]
0.015 µg/mL: [13]
32 µg/mL: [42]
0.06 µg/mL: [3] | [14] | [18] | [21]
< 0.015 µg/mL: all other assays above

CC(=O)OCC1=C(C(=O)O)N2C(=O)[C@@H](NC(=O)Cc3cccs3)[C@H]2SC1 [CEPHALOTHIN]
> 32 µg/mL: [1] | [11] | [22] | [28] | [39] | [42]
2 µg/mL: [38] | [43]
4 µg/mL: [18] | [20] | [34]
< 2 µg/mL: [8] | [25] | [31] | [35] | [36] | [41] | [44]
16 µg/mL: [4] | [16] | [24] | [32]
not listed: [3] | [14]
8 µg/mL: all other assays above
